Tests used:
Chymotrypsinogen A [1] = biological target: T1, Chymotrypsinogen A (Bos taurus, UniProt P00766); experiment: Compound was evaluated for inactivation of bovine alpha-Chymotrypsin Kinetic constant(Ki)
Chymotrypsinogen A [2] = biological target: T1, Chymotrypsinogen A; experiment: In vitro inhibition of bovine alpha chymotrypsin.
Method in brief: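 Bovine pancreatic α-chymotrypsin (type I-S, 47 ng/mL) with N-succinyl-Ala-Ala-Pro-Phe-pNA (1.5 mM) in 50 mM HEPES pH 7.4 containing 0.1 mM NaCl, across a range of inhibitor concentrations. Incubated 120 min at 37 °C, then A405 read. IC50 taken from dose-inhibition curves, in triplicate. Chymostatin served as control.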

[3] = biological target: Chymotrypsin-like elastase family member 1 (Sus scrofa, UniProt P00772); experiment: Compound was tested by chromogenic assay for the inhibition of serine proteases like Porcine Elastase
Chain of Chymotrypsin-like elastase family member 1 (P00772 whole entry): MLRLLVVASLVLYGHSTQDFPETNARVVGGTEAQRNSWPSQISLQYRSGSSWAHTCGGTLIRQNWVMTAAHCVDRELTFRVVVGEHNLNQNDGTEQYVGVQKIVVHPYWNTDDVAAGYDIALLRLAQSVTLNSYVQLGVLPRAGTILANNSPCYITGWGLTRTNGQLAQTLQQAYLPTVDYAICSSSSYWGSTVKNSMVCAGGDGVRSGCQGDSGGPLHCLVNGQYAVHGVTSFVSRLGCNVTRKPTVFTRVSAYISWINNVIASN
Method in brief: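 Purified porcine pancreatic elastase (type III) with chromogenic substrate N-succinyl-Ala-Ala-Ala-pNA in 50 mM HEPES, pH 7.4, with NaCl. Enzyme and substrate were mixed with a range of inhibitor concentrations and held at 37 °C for 120 min. Activity was read as absorbance at 405 nm. IC50 was taken from dose-inhibition curves, with elastatinal as the reference inhibitor.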

Serine protease 1 = biological target: T2, Serine protease 1 (Bos taurus, UniProt P00760); experiment: Compound was tested by chromogenic assay for the inhibition of serine proteases like Bovine trypsin
T2 sequence (P00760 whole entry): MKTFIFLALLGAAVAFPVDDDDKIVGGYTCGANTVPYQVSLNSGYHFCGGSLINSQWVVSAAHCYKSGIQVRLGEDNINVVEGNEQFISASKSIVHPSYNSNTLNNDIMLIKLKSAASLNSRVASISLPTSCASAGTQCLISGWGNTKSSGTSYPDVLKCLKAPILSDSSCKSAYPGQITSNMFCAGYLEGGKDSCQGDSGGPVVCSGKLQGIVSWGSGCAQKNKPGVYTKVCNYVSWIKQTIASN
Method in brief: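 Trypsin (1 U/mL; named porcine pancreatic in the methods, bovine in the table footnote) with Bz-L-Arg-pNA (1 mM) in 50 mM HEPES pH 7.4 containing 0.1 mM NaCl, with varied inhibitor concentrations. Incubated 120 min at 37 °C, then A405 read. IC50 from dose-inhibition curves, with leupeptin as control.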

chymotrypsin = experiment: Percentage of intact compound after chymotrypsin cleavage at 37 degree C for 120 min; assay type: ADME; conditions: read-out: Stability
Method in brief: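 Inhibitor (5 mM stock, diluted 1:100 by volume) incubated with bovine α-chymotrypsin (625 ng/mL solution) for 120 min at 37 °C. Intact compound and cleaved free acid quantified by reverse-phase HPLC (50–75% acetonitrile in 0.1% TFA over 25 min). Result given as percent intact compound relative to the initial amount.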

Chymase = biological target: T3, Chymase (Homo sapiens, UniProt P23946); experiment: Compound was tested by chromogenic assay for the inhibition of human Serine protease chymase
T3 sequence (P23946 whole entry): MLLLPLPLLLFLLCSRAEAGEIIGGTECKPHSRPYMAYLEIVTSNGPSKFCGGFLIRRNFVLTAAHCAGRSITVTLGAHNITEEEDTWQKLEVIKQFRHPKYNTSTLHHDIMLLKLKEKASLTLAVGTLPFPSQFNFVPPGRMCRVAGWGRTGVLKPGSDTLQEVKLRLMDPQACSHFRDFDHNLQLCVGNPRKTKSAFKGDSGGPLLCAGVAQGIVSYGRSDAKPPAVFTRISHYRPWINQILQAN

Cathepsin G = biological target: T4, Cathepsin G (Homo sapiens, UniProt P08311); experiment: Compound was tested by chromogenic assay for the inhibition of serine proteases like Human cathepsin G
T4 sequence (P08311 whole entry): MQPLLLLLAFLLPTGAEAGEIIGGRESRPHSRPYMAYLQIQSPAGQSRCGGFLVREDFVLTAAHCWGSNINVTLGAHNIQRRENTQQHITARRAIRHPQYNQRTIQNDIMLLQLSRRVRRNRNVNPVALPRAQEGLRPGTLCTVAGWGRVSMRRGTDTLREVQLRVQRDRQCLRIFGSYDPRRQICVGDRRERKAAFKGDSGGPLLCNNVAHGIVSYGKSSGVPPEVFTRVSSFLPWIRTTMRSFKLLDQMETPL

| SMILES | IC50 (Chymotrypsinogen A [2]) | IC50 (Serine protease 1) | remaining at 2 h (chymotrypsin) | IC50 [3] | further results |
| --- | --- | --- | --- | --- | --- |
| CCOC(=O)[C@H](Cc1ccccc1)NC(=O)C(C)(C)C(NC(=O)c1ccc(C#N)cc1)C(C)C (stereo not given in full) | 2200 nM | 60 µM | 90% | – | – |
| CCCCCCC(NC(=O)c1ccc(C#N)cc1)C(C)(C)C(=O)N[C@@H](Cc1ccccc1)C(=O)OCCC (stereo not given in full) | 230 nM | 17 µM | 97% | 270 nM | Ki (Chymotrypsinogen A [1]): 340 nM |
| CCCCCCC(NC(=O)c1ccco1)C(C)(C)C(=O)N[C@@H](Cc1ccccc1)C(=O)OCC (stereo not given in full) | 12000 nM | – | – | – | – |
| CCCCCCC(NC(=O)c1ccc(C#N)cc1)C(C)(C)C(=O)N[C@@H](Cc1ccccc1)C(=O)OC(C)C (stereo not given in full) | 86 nM | 6.7 µM | 98% | 200 nM | IC50 (Chymase): 0.15 µM; Ki (Chymotrypsinogen A [1]): 70 nM |
| CCCCCCC(NC(=O)c1ccccc1)C(C)(C)C(=O)N[C@@H](Cc1ccccc1)C(=O)OCC (stereo not given in full) | 17000 nM | 560 µM | < 1% | – | – |
| CCCCCCC(NC(=O)c1ccc(C#N)cc1)C(C)(C)C(=O)N[C@@H](Cc1ccccc1)C(=O)OCc1ccccc1 (stereo not given in full) | 230000 nM | – | – | – | – |
| CCOC(=O)[C@H](Cc1ccccc1)NC(=O)C(C)(C)C(CCc1ccccc1)NC(=O)c1ccc(C#N)cc1 (stereo not given in full) | 250 nM | – | – | – | – |
| CCCCCCC(NC(=O)OC(C)(C)C)C(C)(C)C(=O)N[C@@H](Cc1ccccc1)C(=O)OCC (stereo not given in full) | 1000 nM | 6.3 µM | – | – | – |
| CCCCCCC(NC(=O)c1ccc(C#N)cc1)C(C)(C)C(=O)N[C@@H](Cc1ccccc1)C(=O)OC (stereo not given in full) | 1100 nM | – | 98% | 4200 nM | Ki (Chymotrypsinogen A [1]): 12000 nM; IC50 (Cathepsin G): 1.5 µM |
| CC(C)(C(=O)OC(=O)C(C)(C)C(CCc1ccccc1)NC(=O)c1ccc(C#N)cc1)C(CCc1ccccc1)NC(=O)c1ccc(C#N)cc1 (stereo not given) | 2.1 nM | 0.3 µM | – | – | – |
| CCOC(=O)[C@H](Cc1ccccc1)NC(=O)C(C)(C)C(CC(C)C)NC(=O)c1ccc(C#N)cc1 (stereo not given in full) | – | – | 41% | – | – |
| CCCCC(NC(=O)c1ccc(C#N)cc1)C(C)(C)C(=O)N[C@@H](Cc1ccccc1)C(=O)OCC (stereo not given in full) | 27000 nM | – | – | 710000 nM | IC50 (Chymase): 510 µM |
| CCCCCCCCC(NC(=O)c1ccc(C#N)cc1)C(C)(C)C(=O)N[C@@H](Cc1ccccc1)C(=O)OCC (stereo not given in full) | 8600 nM | – | 61% | 2700 nM | IC50 (Cathepsin G): 6.6 µM |

Second part, led by results:

| IC50 (Chymotrypsinogen A [2]) | IC50 (Serine protease 1) | remaining at 2 h (chymotrypsin) | SMILES | IC50 [3] | further results |
| --- | --- | --- | --- | --- | --- |
| 2.6 nM | 0.54 µM | – | CCCCCCC(NC(=O)c1ccc(C#N)cc1)C(C)(C)C(=O)N[C@@H](Cc1ccccc1)C(=O)OCC (stereo in doubt; 3) | 7 nM | Ki (Chymotrypsinogen A [1]): 4.5 nM |
| – | – | 6% | CCCCCCC(NC(=O)c1ccc(C#N)cc1F)C(C)(C)C(=O)N[C@@H](Cc1ccccc1)C(=O)OCC (stereo not given in full) | – | – |
| 4200 nM | 220 µM | – | CCCCCCCCCCCCC(NC(=O)c1ccc(C#N)cc1)C(C)(C)C(=O)N[C@@H](Cc1ccccc1)C(=O)OCC (stereo not given in full) | – | – |
| 1.6 nM | – | – | CCCCCCC(NC(=O)c1ccc(C#N)cc1)C(C)(C)C(=O)N[C@@H](Cc1ccccc1)C(=O)OCC (stereo in doubt; 3-F) | 8.6 nM | – |
| – | – | 3% | CCCCCC(NC(=O)c1ccc(C#N)cc1)C(C)(C)C(=O)N[C@@H](Cc1ccccc1)C(=O)OCC (stereo not given in full) | – | – |
| 3400 nM | – | 91% | CCOC(=O)[C@H](Cc1ccccc1)NC(=O)C(C)(C)C(CC)NC(=O)c1ccc(C#N)cc1 (stereo not given in full) | – | – |
| – | – | 16% | CCCCCCCCCCC(NC(=O)c1ccc(C#N)cc1)C(C)(C)C(=O)N[C@@H](Cc1ccccc1)C(=O)OCC (stereo not given in full) | – | – |
| 5.1 nM | – | – | CCCCCCC(NC(=O)c1ccc(C#N)cc1)C(C)(C)C(=O)N[C@@H](Cc1ccccc1)C(=O)OCC (stereo in doubt; 3-R) | 14 nM | – |
| – | – | < 1% | CCCCCCCC(NC(=O)c1ccc(C#N)cc1)C(C)(C)C(=O)N[C@@H](Cc1ccccc1)C(=O)OCC (stereo not given in full) | – | – |
| – | – | 11% | CCCC(NC(=O)c1ccc(C#N)cc1)C(C)(C)C(=O)N[C@@H](Cc1ccccc1)C(=O)OCC (stereo not given in full) | – | – |
| 73000 nM | – | – | CCCCCCC(NC(=O)c1ccc(C#N)cc1)C(C)(C)C(=O)N[C@@H](Cc1ccccc1)C(=O)OC(C)(C)C (stereo not given in full) | – | – |

Reference: ChEMBL document CHEMBL1132421, “N-[2,2-dimethyl-3-(N-(4-cyanobenzoyl)amino)nonanoyl]-L-phenylalanine ethyl ester as a stable ester-type inhibitor of chymotrypsin-like serine proteases: structural requirements for potent inhibition of alpha-chymotrypsin” (J Med Chem, 1999)
